Source: ChEMBL document CHEMBL4145545, “Synthesis and structure-activity relationships of asymmetric dimeric β-carboline derivatives as potential antitumor agents” (Eur J Med Chem, 2018)
Active and inactive are the calls of the source. The calls are words filed in the database; no cut-off is given here.

Experiments:
[1] = system: ECa-109 cell line; assay: Cytotoxicity against human ECA109 cells assessed as cell growth inhibition after 24 hrs by MTT assay; type: functional, cell-based; conditions: ECa-109, 24 h
How it was run: (§1)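 Cell lines grown to log phase in RPMI-1640 with 10% FBS, penicillin and streptomycin. About 10^5 cells/mL were plated and pre-incubated 24 h at 37 °C in 5% CO2. Compounds were given in DMSO, final ≤2% (v/v). MTT read-out was OD at 490 nm. Triplicate wells per concentration, each assay run ≥3 times. IC50 is 50% OD reduction versus untreated cells, calculated by the Logit method. Cisplatin was the reference.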

[2] = system: Sarcoma-180; assay: Antitumor activity against mouse Sarcoma 180 cells implanted in mouse assessed as tumor growth inhibition at 8.3 mg/kg, ip administered once per day for 7 consecutive days starting from 24 hrs post tumor inoculation and measured on day 21 post tumor inoculation relative to control; type: functional; conditions: Sarcoma-180, ip, read-out: TGI
How it was run: (§2)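 Tumor cells were harvested from 7-day donor tumors, and 2×10^6 viable cells/mouse were injected s.c. in the armpit. Groups of 10 female mice received i.p. compound daily for 7 days, starting 24 h after inoculation. Controls were vehicle (negative) and CTX 30 mg/kg (positive). Body weight was recorded every 3 days. On day 21 tumors were excised and weighed, and inhibition was calculated as (C−T)/C×100 from mean tumor weights.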

[3] = system: Chorioallantoic membrane; assay: In vivo antiangiogenic activity in chicken embryo chorioallantoic membrane at 50 uM/disc after 48 hrs by microscopic method; type: functional, organism-based; conditions: Gallus gallus
[4] = system: Mus musculus; assay: Neurotoxicity in Kunming mouse assessed as jumping behavior at 5 to 500 mg/kg, ip observed continuously for first 2 hrs, intermittently for next 24 hrs and occasionally thereafter for 14 days; type: toxicity, organism-based; conditions: in vivo
How it was run: (§3)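 SPF KM mice, 6-8 weeks, 19-22 g, fasted overnight with water available. Single i.p. dose, 5.0 to 500 mg kg-1 in 0.5% CMC-Na, 10 mice per group (5 male, 5 female). Observed for behaviour, neurotoxic signs and deaths, then killed on day 14 and heart, liver and kidneys inspected macroscopically. LD50 derived graphically.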

[5] = system: Mus musculus; assay: Neurotoxicity in Kunming mouse assessed as twitch at 5 to 500 mg/kg, ip observed continuously for first 2 hrs, intermittently for next 24 hrs and occasionally thereafter for 14 days; type: toxicity, organism-based; conditions: in vivo; how it was run: as §3
[6] = Acute toxicity in ip dosed Kunming mouse observed continuously for first 2 hrs, intermittently for next 24 hrs and occasionally thereafter for 14 days; type: organism-based; conditions: in vivo; how it was run: as §3
[7] = system: HT-29; assay: Antimigratory activity against human HT-29 cells assessed as reduction in wound closure at 0.5 to 50 uM after 24 hrs by inverted microscopic method; type: functional, cell-based
How it was run: (§4)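 HT-29 or LLC cells (about 1×10^6/mL) were grown to 90% confluence and given a single straight pipette-tip scratch. After a PBS wash, fresh FBS-containing medium with various compound concentrations was added for 24 h. Migration distance was measured under an inverted microscope. Each assay was done three times, with CA4P as positive control.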

[8] = system: Lewis lung carcinoma cell line; assay: Antimigratory activity against mouse LLC cells assessed as reduction in wound closure at 50 uM after 24 hrs by inverted microscopic method; type: functional, cell-based; how it was run: as §4
[9] = system: Mus musculus; assay: Acute toxicity in ip dosed Kunming mouse assessed as death at higher dose up to 4 to 8 hrs; type: organism-based; conditions: in vivo; how it was run: as §3
[10] = system: Mus musculus; assay: Neurotoxicity in Kunming mouse assessed as supination at 5 to 500 mg/kg, ip observed continuously for first 2 hrs, intermittently for next 24 hrs and occasionally thereafter for 14 days; type: toxicity, organism-based; conditions: in vivo; how it was run: as §3
[11] = system: Lewis lung carcinoma cell line; assay: Cytotoxicity against mouse LLC cells assessed as cell growth inhibition after 24 hrs by MTT assay; type: functional, cell-based; how it was run: as §1
[12] = system: Mus musculus; assay: Neurotoxicity in Kunming mouse assessed as tremble at 5 to 500 mg/kg, ip observed continuously for first 2 hrs, intermittently for next 24 hrs and occasionally thereafter for 14 days; type: toxicity, organism-based; conditions: in vivo; how it was run: as §3
[13] = system: HT-29; assay: Cytotoxicity against human HT-29 cells assessed as cell growth inhibition after 24 hrs by MTT assay; type: functional, cell-based; conditions: HT-29, 24 h; how it was run: as §1
[14] = system: Mus musculus; assay: Hepatotoxicity in Kunming mouse at 5 to 500 mg/kg, ip after 14 days by macroscopic method; type: toxicity, organism-based; conditions: in vivo, 336 h
[15] = system: Mus musculus; assay: Nephrotoxicity in Kunming mouse at 5 to 500 mg/kg, ip after 14 days by macroscopic method; type: toxicity, organism-based; conditions: in vivo, 336 h
[16] = system: HepG2; assay: Cytotoxicity against human HepG2 cells assessed as cell growth inhibition after 24 hrs by MTT assay; type: functional, cell-based; conditions: HepG2, 24 h; how it was run: as §1
[17] = system: MCF7; assay: Cytotoxicity against human MCF7 cells assessed as cell growth inhibition after 24 hrs by MTT assay; type: functional, cell-based; conditions: MCF7, 24 h; how it was run: as §1
[18] = Cytotoxicity against human BGC cells assessed as cell growth inhibition after 24 hrs by MTT assay; type: functional, cell-based; how it was run: as §1
[19] = system: Mus musculus; assay: Cardiotoxicity in Kunming mouse at 5 to 500 mg/kg, ip after 14 days by macroscopic method; type: toxicity, organism-based; conditions: in vivo, 336 h
[20] = system: SK-OV-3; assay: Cytotoxicity against human SKOV3 cells assessed as cell growth inhibition after 24 hrs by MTT assay; type: functional, cell-based; conditions: SK-OV-3, 24 h; how it was run: as §1
[21] = system: 769-P; assay: Cytotoxicity against human 769-P cells assessed as cell growth inhibition after 24 hrs by MTT assay; type: functional, cell-based; how it was run: as §1
[22] = system: A-375; assay: Cytotoxicity against human A375 cells assessed as cell growth inhibition after 24 hrs by MTT assay; type: functional, cell-based; conditions: A-375, 24 h; how it was run: as §1
[23] = system: Lewis lung carcinoma cell line; assay: Antitumor activity against mouse LLC cells implanted in mouse assessed as tumor growth inhibition at 8.3 mg/kg, ip administered once per day for 7 consecutive days starting from 24 hrs post tumor inoculation and measured on day 21 post tumor inoculation relative to control; type: functional; conditions: read-out: TGI; how it was run: as §2
[24] = system: Sarcoma-180; assay: Antitumor activity against mouse Sarcoma 180 cells implanted in mouse assessed as tumor growth inhibition at 7.5 mg/kg, ip administered once per day for 7 consecutive days starting from 24 hrs post tumor inoculation and measured on day 21 post tumor inoculation relative to control; type: functional; conditions: Sarcoma-180, ip, read-out: TGI; how it was run: as §2
[25] = system: Lewis lung carcinoma cell line; assay: Antitumor activity against mouse LLC cells implanted in mouse assessed as tumor growth inhibition at 7.5 mg/kg, ip administered once per day for 7 consecutive days starting from 24 hrs post tumor inoculation and measured on day 21 post tumor inoculation relative to control; type: functional; conditions: read-out: TGI; how it was run: as §2
[26] = system: MCF7; assay: Cytotoxicity against human MCF7 cells; type: functional, cell-based; how it was run: as §1
[27] = system: HepG2; assay: Cytotoxicity against human HepG2 cells; type: functional, cell-based; how it was run: as §1
[28] = system: HT-29; assay: Cytotoxicity against human HT-29 cells; type: functional, cell-based; how it was run: as §1
[29] = system: Sarcoma-180; assay: Antitumor activity against mouse Sarcoma 180 cells implanted in mouse assessed as tumor growth inhibition at 1.6 mg/kg, ip administered once per day for 7 consecutive days starting from 24 hrs post tumor inoculation and measured on day 21 post tumor inoculation relative to control; type: functional; conditions: Sarcoma-180, ip, read-out: TGI; how it was run: as §2
[30] = system: Lewis lung carcinoma cell line; assay: Antitumor activity against mouse LLC cells implanted in mouse assessed as tumor growth inhibition at 1.6 mg/kg, ip administered once per day for 7 consecutive days starting from 24 hrs post tumor inoculation and measured on day 21 post tumor inoculation relative to control; type: functional; conditions: read-out: TGI; how it was run: as §2

Row | SMILES | IC50 [1] [µM] | Activity [4] | Activity [5] | LD50 at 14 days [6] [mg/kg] | Activity [9] | Activity [10] | IC50 [11] [µM] | Activity [12] | IC50 [13] [µM] | Activity [14] | Activity [15] | IC50 [16] [µM] | IC50 [17] [µM] | IC50 [18] [µM] | Activity [19] | IC50 [20] [µM] | IC50 [21] [µM] | IC50 [22] [µM] | further results
1 | COc1ccc(-c2nccc3c4ccccc4n(CCCCOc4ccc5c6ccnc(C)c6n(CCCc6ccccc6)c5c4)c23)cc1.Cl | 4.5 | Non-Toxic | Non-Toxic | 41.5 | Toxic | Non-Toxic | 3.4 | Non-Toxic | 13.3 | Non-Toxic | Non-Toxic | 14.1 | 8.5 | 12.1 | Non-Toxic | 4.2 | 4.9 | 13.6 | inhibition in vivo at 8.3 mg/kg [2]: 54.6%; Activity [3]: Active; Activity [7]: Active; Activity [8]: Active; inhibition in vivo at 8.3 mg/kg [23]: 48.1%
2 | Cc1nccc2c3ccc(OCCCCn4c5ccccc5c5ccnc(-c6cccs6)c54)cc3n(CCCc3ccccc3)c12.Cl | 4.9 | Non-Toxic | Non-Toxic | 37.5 | Toxic | Non-Toxic | 4.2 | Non-Toxic | 18.1 | Non-Toxic | Non-Toxic | 8.1 | 12 | 11.4 | Non-Toxic | 11.2 | 11.9 | 14.6 | inhibition in vivo at 7.5 mg/kg [24]: 47.3%; inhibition in vivo at 7.5 mg/kg [25]: 31.6%
3 | CCCCn1c2cnccc2c2ccc(OCCCCCCOc3ccc4c5ccnc(C)c5n(CCCC)c4c3)cc21 | – | – | – | – | – | – | – | – | – | – | – | – | – | – | – | – | – | – | IC50 [26]: > 100 µM; IC50 [27]: 13 µM; IC50 [28]: 6.1 µM
4 | COc1ccc2c3ccnc(C)c3n(CCCCOc3ccc4c5ccnc(C)c5n(CCCc5ccccc5)c4c3)c2c1.Cl | 18.4 | Toxic | Toxic | 8 | Toxic | Toxic | 14.4 | Toxic | 21.6 | Non-Toxic | Non-Toxic | 5.6 | 23.4 | 4.7 | Non-Toxic | 30 | 8.5 | 15.3 | inhibition in vivo at 1.6 mg/kg [29]: 49.9%; inhibition in vivo at 1.6 mg/kg [30]: 38.2%
